The test system of test [1] is Plasmodium falciparum. As to the kind of experiment: Antimalarial activity against Plasmodium falciparum infected in human O+ erythrocytes after 48 hrs by HRP2-ELISA method. In kind it is functional, organism-based. On the technique in general: In an ELISA, binding on a coated surface is turned into a signal by an enzyme label.
The test system of test [2] is Radical scavenging activity. As to the kind of experiment: Antioxidant activity assessed as DPPH free radical scavenging activity at 100 uM after 1 hr. In kind it is functional. Put shortly: (§1)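 Test compound at various concentrations added to 60 µM methanolic DPPH. Held 1 h at room temperature, then absorbance read at 517 nm; trolox used as reference standard. Values from three experiments.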
(Loss of DPPH colour is used to gauge radical scavenging.)

The nature of test [3]: Antioxidant activity assessed as ABTS free radical scavenging activity at 100 uM after 12 hrs. In kind it is functional. A digest of the protocol: (§2)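 ABTS radical cation made by mixing 7 mM ABTS stock with 2.45 mM potassium persulfate, left 12 h in dark. Ethanolic compound solution added to ABTS solution, absorbance at 734 nm read after mixing up to 6 min. Reported as % ABTS radical scavenged; triplicate.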

The test system of test [4] is Radical scavenging activity. Put plainly: Antioxidant activity assessed as DPPH free radical scavenging activity after 1 hr. In kind it is functional. A digest of the protocol:
as §1

A short description of test [5]: Antioxidant activity assessed as ABTS free radical scavenging activity after 12 hrs. In kind it is functional. A digest of the protocol: as §2

A word on the IC50: it is the concentration that gives 50% inhibition. Usually inhibition stands for the change of the read-out against control, counted positive when it falls.

Some results are limits rather than exact numbers.

For the compound `CC1(C)OC(=O)C(=Cc2ccc3c(c2)OCO3)C(=O)O1`, the half-maximal inhibitory concentration (IC50) in test [1] stood at 28.1 µM. Also, the inhibition was determined as 8.2% in test [2] and 8.25% in test [3].

On to `CC1(C)OC(=O)C(=Cc2ccccc2)C(=O)O1`, for which the half-maximal inhibitory concentration (IC50) in test [1] turned out to be 37.8 µM.

Consider `COc1ccc2ccccc2c1C=C1C(=O)OC(C)(C)OC1=O`, for which, in test [1], the IC50 was 31.8 µM. The inhibition was 9.48% in test [2] and 4.73% in test [3].

As for `CC1(C)OC(=O)C(=C/C=C/c2ccccc2)C(=O)O1`, in test [1], the 50% inhibitory concentration (IC50) was determined as 24.3 µM. Moreover, the inhibition in test [2] stood at 53.1%; in test [3], 20.2%.

`COc1cc(OC)c(OC)cc1C=C1C(=O)OC(C)(C)OC1=O`: in test [1], 33.9 µM corresponded to half-maximal inhibition (IC50). For the same compound, the inhibition amounted to 6.23% in test [2] and 9.86% in test [3].

As to `O=C1O[C@H]([C@@H](O)CO)C(O)=C1O` [ASCORBIC ACID], the inhibition in test [2] came out at 99.4%; in test [3] it was 98%. Further, the IC50 in test [4] stood at 22.4 µM; in test [5] it was 25.5 µM.

For the compound `CC1(C)OC(=O)C(=Cc2c3ccccc3cc3ccccc23)C(=O)O1`, the IC50 in test [1] is over 100 µM. The inhibition in test [2] is 8.76%; in test [3], 10.7%.

With `Cc1c(C)c2c(c(C)c1O)CCC(C)(C(=O)O)O2` (stereo not drawn) [TROLOX], the inhibition in test [2] is 99.5%; in test [3] it was 99.1%. The half-inhibitory concentration (IC50) in test [4] was 15.7 µM; in test [5], 16.2 µM.

In test [1], `C[C@@H]1CC[C@H]2[C@@H](C)C(=O)O[C@@H]3O[C@@]4(C)CC[C@@H]1[C@]32OO4` [ARTEMISININ] had an IC50 of 0.0028 µM.

In the case of `COc1cc(C=C2C(=O)OC(C)(C)OC2=O)ccc1O`, the IC50 came to 9.68 µM in test [1], 24 µM in test [4] and 30.5 µM in test [5]. Moreover, the values for the inhibition in test [2] and in test [3] were 76% and 92.6%, respectively.

`CC1(C)OC(=O)C(=Cc2ccc(O)cc2)C(=O)O1` displayed an IC50 in test [1] of 34.6 µM. The inhibition stood at 5.12% in test [2] and 14.4% in test [3].

For the compound `COc1ccc(C=C2C(=O)OC(C)(C)OC2=O)cc1OCc1ccccc1`, the midpoint of inhibition in test [1], the IC50, lay at 36.1 µM.

`COc1cc(C=C2C(=O)OC(C)(C)OC2=O)ccc1OCc1ccccc1`: in test [1], the half-maximal inhibitory concentration (IC50) came to 37.2 µM. Further, the inhibition was 10.7% in test [2] and 3.62% in test [3].

Consider `COc1ccc(C=C2C(=O)OC(C)(C)OC2=O)cc1OC`, for which half-maximal inhibition in test [1] (IC50) required 26.1 µM. The inhibition in test [2] was 4.74%; in test [3] it was 6.84%.

Consider `CCOc1cc(C=C2C(=O)OC(C)(C)OC2=O)ccc1O`, for which the values for the half-maximal inhibitory concentration (IC50) in test [1], in test [4] and in test [5] were 15.5 µM, 39.1 µM and 30.7 µM, respectively. For the same compound, the inhibition came to 66.2% in test [2] and 95.6% in test [3].

`CC1(C)OC(=O)C(=Cc2ccccc2[N+](=O)[O-])C(=O)O1`: in test [1], the half-maximal inhibitory concentration (IC50) was 39.6 µM. The inhibition in test [2] is 6.41%; in test [3], 1.3%.

As for `O=C1CCCC(=O)C1=Cc1ccccc1`, in test [1], the IC50 was over 100 µM.

In turn, `CC1(C)OC(=O)C(=Cc2ccc3ccccc3c2)C(=O)O1` showed a 50% inhibitory concentration (IC50) in test [1] of 14.3 µM. For the same compound, the inhibition in test [2] stood at 20.6%; in test [3], 17%.

`CC1(C)OC(=O)C(=Cc2c[nH]c3ccccc23)C(=O)O1` came in with an IC50 in test [1] of 41.7 µM. Moreover, the figures for the inhibition in test [2] and in test [3] were 1.79% and 3.12%, respectively.

As to `COc1ccc(C=C2C(=O)OC(C)(C)OC2=O)cc1O`, the values for the half-maximal inhibitory concentration (IC50) in test [1], in test [4] and in test [5] were 12.4 µM, 80 µM and 72.2 µM, respectively. The inhibition worked out at 40.2% in test [2] and 52.8% in test [3].

In turn, `CC1(C)OC(=O)C(=Cc2cccc3ccccc23)C(=O)O1` yielded an IC50 in test [1] of 16.1 µM. For the same compound, the results for the inhibition in test [2] and in test [3] were 8.88% and 7.55%, respectively.

Regarding `CC1(C)OC(=O)C2(OC2c2ccccc2)C(=O)O1` (stereo not drawn), the IC50 in test [1] is over 100 µM.

Turning to `CC1(C)OC(=O)C2(OC2c2ccccc2[N+](=O)[O-])C(=O)O1` (stereo not drawn), in test [1], the IC50 was over 100 µM.

`COc1ccc(C=C2C(=O)OC(C)(C)OC2=O)cc1`: half-maximal inhibition in test [1] (IC50) required 36.4 µM. Moreover, the inhibition in test [2] is 5.81%; in test [3], 9.26%.

For the compound `COc1ccc(OC)c(C=C2C(=O)OC(C)(C)OC2=O)c1`, in test [1], the IC50 amounted to 33.2 µM. For the same compound, the inhibition in test [2] is 12.2%; in test [3], 13.8%.

In test [1], `COc1ccc(C=C2C(=O)OC(C)(C)OC2=O)c(OC)c1OC` showed a half-inhibitory concentration (IC50) of 34.7 µM. In addition, the inhibition in test [2] turned out to be 5.72%; in test [3], 13%.

Compound `CC1(C)OC(=O)C(=Cc2cccs2)C(=O)O1` showed an IC50 in test [1] of over 100 µM. The inhibition was 6.32% in test [2] and 3.77% in test [3].

As for `CN(C)c1ccc(C=C2C(=O)OC(C)(C)OC2=O)cc1`, the concentration for half-maximal inhibition (IC50) in test [1] turned out to be 35.2 µM. Also, the figures for the inhibition in test [2] and in test [3] were 10.3% and 13.9%, respectively.

In turn, `COc1cc(C=C2C(=O)OC(C)(C)OC2=O)cc(OC)c1OC` had an IC50 in test [1] of 20.2 µM. For the same compound, the inhibition in test [2] was 3.24%; in test [3], 5.33%.

Values taken from ChEMBL document CHEMBL1212850, “Synthesis and biological evaluation of arylidene analogues of Meldrum's acid as a new class of antimalarial and antioxidant agents” (Bioorg Med Chem, 2010).
